Activity calls are given as the source filed them.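 Rule for the calls: active = log virus titer change below -1, over tenfold drop in progeny titer versus untreated infected control; inactive = the rest.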
Tested on: HEp-2 cells, RSV plaque reduction, virus titer
Assay: antiviral effect on respiratory syncytial virus yield – cell-based, plaque reduction, set 4 (AID 588713)
Details: at 10 µM; hits give low values
In short: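 Test system: HEp-2 cells infected with RSV Long strain, yield reduction format; probe or stimulus: RSV Long, MOI 0.1; times: 2 h infection, then 48 h compound exposure at 37 °C; technique: plaque titration on fresh HEp-2 under 1% Avicel, 6 days, neutral red stain; read-out: progeny virus titer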

| Compound | log virus titer change |
| --- | --- |
| O=C(O)c1ccc(Cn2c(=O)n(Cc3ccc(C(=O)NCC4COC4)cc3)c(=O)c3ccccc32)cc1 | 0.68 (inactive) |
| CC(C)c1ccc(Cn2c(=O)n(Cc3ccc(C(=O)NCc4ccco4)cc3)c(=O)c3ccccc32)cc1 | -2.83 |
| COCCCNC(=O)c1ccc(Cn2c(=O)c3ccccc3n(Cc3ccc([N+](=O)[O-])cc3)c2=O)cc1 | < -6.18 |
| CN(C)c1ccc(Cn2c(=O)n(Cc3ccc(C(=O)NCC4COC4)cc3)c(=O)c3ccccc32)cc1 | < -6.18 |
